Experiments:
[1] = target: T1, RNA-directed RNA polymerase (Hepacivirus hominis, UniProt O39930); assay: Inhibitory activity against by hepatitis C virus NS5B polymerase
Summary of the method: (§1)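 Purified ΔC55 NS5B polymerase assayed with heterogenic template RNA. IC50 values come from a single experiment or are arithmetic means of multiple experiments, as footnoted; some were measured in duplicate.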

[2] = test system: Huh-7; assay: Effective concentration required to inhibit replication of subgenomic HCV RNA in HUH-7 cells in the presence of 10% fetal calf serum; format: functional, cell-based; details: Homo sapiens
Summary of the method: (§2)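 Subgenomic HCV replicon in HUH-7 cells, run in medium with 10% fetal calf serum (a modification of Bartenschlager's method). EC50 was determined only for compounds giving >50% inhibition in an initial screen at a fixed 5 μM. Values are the arithmetic mean ± half-range or standard error of at least two independent determinations, or from a single experiment where noted.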

[3] = test system: Huh-7; assay: Effective concentration required to inhibit replication of subgenomic HCV RNA in HUH-7 cells; format: functional, cell-based; details: Homo sapiens; summary of the method: as §2
[4] = target: T2, pregnane X receptor (PXR, NR1I2) (Homo sapiens, UniProt O75469); assay: Inhibition of pregnane X receptor mediated activation of alkaline phosphatase reporter gene at 10 uM; format: functional
T2 sequence (O75469 whole entry): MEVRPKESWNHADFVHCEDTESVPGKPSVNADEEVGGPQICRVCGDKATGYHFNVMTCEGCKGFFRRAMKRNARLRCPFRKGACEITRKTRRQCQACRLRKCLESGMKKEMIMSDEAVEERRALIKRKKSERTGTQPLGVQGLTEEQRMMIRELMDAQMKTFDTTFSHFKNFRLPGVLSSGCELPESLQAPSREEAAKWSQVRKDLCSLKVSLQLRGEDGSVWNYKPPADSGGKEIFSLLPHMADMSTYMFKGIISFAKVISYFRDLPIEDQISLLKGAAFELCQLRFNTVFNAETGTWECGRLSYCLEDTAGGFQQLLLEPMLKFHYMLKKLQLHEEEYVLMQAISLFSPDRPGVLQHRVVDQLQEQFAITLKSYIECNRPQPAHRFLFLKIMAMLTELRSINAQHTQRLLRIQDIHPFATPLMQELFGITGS
Summary of the method: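 HepG2 cells were cotransfected with a human PXR expression vector and a secreted alkaline phosphatase (SEAP) reporter driven by a synthetic PXR-responsive element. Cells were incubated 48 h with or without test compound, and SEAP activity was read with a commercial detection kit.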

[5] = target: T1, RNA-directed RNA polymerase; assay: Inhibitory activity against hepatitis C virus NS5B polymerase enzyme; Range=6-9 nM; summary of the method: as §1
[6] = test system: Huh-7; assay: Effective concentration required to inhibit replication of subgenomic HCV RNA in HUH-7 cells in the presence of 50% normal human serum; format: functional, cell-based
Summary of the method: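 Subgenomic HCV replicon in HUH-7 cells run under high-serum conditions with 50% normal human serum in place of 10% fetal calf serum. EC50 values are the arithmetic mean ± half-range or standard error of at least two independent determinations.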

T1 sequence (O39930 whole entry): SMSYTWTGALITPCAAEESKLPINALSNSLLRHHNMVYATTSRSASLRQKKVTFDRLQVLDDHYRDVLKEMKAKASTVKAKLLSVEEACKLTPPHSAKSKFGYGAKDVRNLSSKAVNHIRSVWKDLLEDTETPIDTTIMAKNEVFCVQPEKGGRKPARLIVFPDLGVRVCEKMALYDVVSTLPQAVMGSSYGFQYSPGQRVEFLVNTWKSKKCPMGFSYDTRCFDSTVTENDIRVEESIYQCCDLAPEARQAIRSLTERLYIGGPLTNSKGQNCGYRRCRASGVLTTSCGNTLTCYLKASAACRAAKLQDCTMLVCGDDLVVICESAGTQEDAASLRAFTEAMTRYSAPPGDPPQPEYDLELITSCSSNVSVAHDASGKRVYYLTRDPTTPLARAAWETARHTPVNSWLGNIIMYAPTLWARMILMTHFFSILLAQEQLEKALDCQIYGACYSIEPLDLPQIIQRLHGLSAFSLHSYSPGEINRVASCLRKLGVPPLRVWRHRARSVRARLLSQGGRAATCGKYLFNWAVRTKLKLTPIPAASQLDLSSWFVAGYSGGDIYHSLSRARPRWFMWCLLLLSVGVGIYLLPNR

Compound	IC50 [1] [nM]	EC50 [2] [nM]	EC50 [3] [nM]	also measured
C=Cc1c(C2CCCCC2)c2ccc(C(=O)O)cc2n1CC(=O)N1CCC(N(C)C)CC1	49	2800	–	–
CC(C)N(C)C(=O)Cn1c(-c2ccc(Cl)cc2)c(C2CCCCC2)c2ccc(C(=O)O)cc21	11	–	900	–
CN1CCN(C(=O)Cn2c(-c3ccccc3)c(C3CCCCC3)c3ccc(C(=O)O)cc32)CC1	39	–	500	–
CS(=O)(=O)N1CCN(C(=O)Cn2c(-c3ccccc3)c(C3CCCCC3)c3cc(C(=O)O)ccc32)CC1	–	–	> 5000	–
CN(C)C1CCN(C(=O)Cn2c(C3CCCCC3)c(C3CCCCC3)c3ccc(C(=O)O)cc32)CC1	72	4000	–	–
CN(C)C1CCN(C(=O)Cn2c(-c3ccc(Cl)cc3)c(C3CCCCC3)c3ccc(C(=O)O)cc32)CC1	–	–	–	inhibition at 10 µM [4]: 15%
CC(C)N(C)Cc1cccc(-c2c(C3CCCCC3)c3ccc(C(=O)O)cc3n2CC(=O)N(C)C)c1	78	1100	–	–
CN(C)C(=O)Cn1c(-c2cccnc2)c(C2CCCCC2)c2ccc(C(=O)O)cc21	332	13000	–	–
CN1CCN(C(=O)Cn2c(-c3ccc(Cl)cc3)c(C3CCCCC3)c3ccc(C(=O)O)cc32)CC1	12	–	300	–
CS(=O)(=O)N1CCN(C(=O)Cn2c(-c3ccccc3)c(C3CCCC3)c3ccc(C(=O)O)cc32)CC1	–	–	> 5000	–
CN1CCN(C(=O)Cn2c(-c3ccccc3)c(C3CCCC3)c3ccc(C(=O)O)cc32)CC1	68	–	800	–
CN(C)C1CCN(C(=O)Cn2c(-c3ccc(Cl)cc3)c(C3CCCCC3)c3ccc(C(=O)O)cc32)C1 (stereo unspecified)	13	–	200	–
CN(C)Cc1cc(-c2c(C3CCCCC3)c3ccc(C(=O)O)cc3n2CC(=O)N(C)C)ccc1Cl	78	2700	–	–
CN(C)C(=O)CN(C)C(=O)Cn1c(-c2ccccc2)c(C2CCCCC2)c2ccc(C(=O)O)cc21	98	–	1900	–
CS(=O)(=O)N1CCN(C(=O)Cn2c(-c3ccccc3)c(C3CCCCC3)c3ccc(C(=O)O)cc32)CC1	19	–	900	–
CC(C)N(C)C(=O)Cn1c(-c2ccccc2)c(C2CCCCC2)c2cc(C(=O)O)ccc21	–	–	> 5000	–
CCN(CC)C1CCN(C(=O)Cn2c(-c3ccc(OC)cc3)c(C3CCCCC3)c3ccc(C(=O)O)cc32)CC1	–	144	–	IC50 [5]: 9 nM; EC50 [6]: 422 nM
CN1CCCC(CN(C)C(=O)Cn2c(-c3cccc(F)c3)c(C3CCCCC3)c3ccc(C(=O)O)cc32)C1 (stereo unspecified)	–	–	–	inhibition at 10 µM [4]: 72%

More lines, main results first:

IC50 [1] [nM]	EC50 [2] [nM]	EC50 [3] [nM]	Compound	also measured
41	300	–	CN(C)C1CCN(C(=O)Cn2c(-c3ccccc3)c(C3CCCCC3)c3ccc(C(=O)O)cc32)CC1	inhibition at 10 µM [4]: 14%
–	1500	–	CN(C)C(=O)Cn1c(-c2ccccc2)c(C2CCCCC2)c2ccc(C(=O)O)cc21	–
–	–	> 5000	O=C(Cn1c(-c2ccccc2)c(C2CCCCC2)c2cc(C(=O)O)ccc21)NCC1CC1	–
147	3300	–	CN(C)Cc1cccc(-c2c(C3CCCCC3)c3ccc(C(=O)O)cc3n2CC(=O)N(C)C)c1	–
12	–	300	CN1CCCC(CN(C)C(=O)Cn2c(-c3ccc(Cl)cc3)c(C3CCCCC3)c3ccc(C(=O)O)cc32)C1 (stereo unspecified)	inhibition at 10 µM [4]: 92%
8	–	1400	O=C(Cn1c(-c2ccc(Cl)cc2)c(C2CCCCC2)c2ccc(C(=O)O)cc21)NCC1CC1	–
71	–	700	CN(C)C1CCN(C(=O)Cn2c(-c3ccccc3)c(C3CCCCC3)c3ccc(C(=O)O)cc32)C1 (stereo unspecified)	–
448	–	3500	CN1CCN(C(=O)Cn2c(-c3ccccc3)c(C3CCCCC3)c3cc(C(=O)O)ccc32)CC1	–
17	–	1100	CN(C)C(=O)CN(C)C(=O)Cn1c(-c2ccc(Cl)cc2)c(C2CCCCC2)c2ccc(C(=O)O)cc21	–
–	–	> 5000	CC(C)N(C)C(=O)Cn1c(-c2ccccc2)c(C2CCCC2)c2ccc(C(=O)O)cc21	–

— ChEMBL document CHEMBL1140313, “Potent inhibitors of subgenomic hepatitis C virus RNA replication through optimization of indole-N-acetamide allosteric inhibitors of the viral NS5B polymerase” (J Med Chem, 2005)
